Measurements taken from ChEMBL document CHEMBL4270555, “Synthesis and biological evaluation of magnolol derivatives as melatonergic receptor agonists with potential use in depression” (Eur J Med Chem, 2018).
The source made the active and inactive calls. The rule behind the calls is not given here.

Assays:
[1] = Retention time of the compound by UPLC-IT-TOF-MS analysis; assay type: physicochemical
How it was run: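 Retention on C18 column (100 × 2.1 mm, 1.8 µm) at 30 °C; mobile phase A 0.05% formic acid in water, B 0.05% formic acid in acetonitrile, 0.2 mL/min, linear 5–100% B over 0–18.0 min; IT-TOF-MS detection in positive and negative modes.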

[2] = Drug level in Sprague-Dawley rat urine treated with Magnolol-4'-O-beta-D-glucopyranoside at 100 mg/kg, po by UPLC-IT-TOF-MS analysis; assay type: ADME, organism-based; settings: in vivo
How it was run: (§1)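 Rats (n = 6) housed in metabolic cages received 100.0 mg/kg orally; controls received 0.5% CMC-Na. Plasma, urine and faeces were collected and analyzed by LC-IT-TOF-MS on a C18 column at 30 °C. Gradient 5–100% acetonitrile with 0.05% formic acid over 18 min at 0.2 mL/min; positive and negative ion MS/MS.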

[3] = target: Melatonin receptor type 1A (Homo sapiens, UniProt P48039); test: Agonist activity at human MT1 receptor expressed in HEK293 cells at 1 mM after 24 hrs by Fluo-8 dye-based calcium assay relative to control; assay type: functional, cell-based
Melatonin receptor type 1A, sequence (P48039 whole entry): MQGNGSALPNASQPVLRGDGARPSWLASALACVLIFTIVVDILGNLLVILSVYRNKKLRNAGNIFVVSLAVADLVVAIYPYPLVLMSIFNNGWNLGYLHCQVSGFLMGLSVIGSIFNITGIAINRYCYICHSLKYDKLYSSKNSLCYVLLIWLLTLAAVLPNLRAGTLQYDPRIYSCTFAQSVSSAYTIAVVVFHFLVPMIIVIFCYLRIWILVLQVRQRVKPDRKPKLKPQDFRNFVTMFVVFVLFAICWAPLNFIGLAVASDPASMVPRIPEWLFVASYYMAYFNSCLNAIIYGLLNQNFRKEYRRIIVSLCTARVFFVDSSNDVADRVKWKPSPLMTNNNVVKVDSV
How it was run: (§2)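 Fluo-8 calcium assay in HEK293 cells stably expressing human MT1 or MT2, seeded 4×10^4/well and incubated 24 h. Compounds tested at 1.00 mM, agomelatine positive control at 3.33 µM; fluorescence at ex 485/em 525 nm. Agonism expressed as mean ± SD, n = 3.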

[4] = target: T1, Melatonin receptor type 1B (Homo sapiens) (UniProt P49286); test: Agonist activity at human MT2 receptor expressed in HEK293 cells at 1 mM after 24 hrs by Fluo-8 dye-based calcium assay relative to control; assay type: functional, cell-based; how it was run: as §2
T1 sequence (whole entry): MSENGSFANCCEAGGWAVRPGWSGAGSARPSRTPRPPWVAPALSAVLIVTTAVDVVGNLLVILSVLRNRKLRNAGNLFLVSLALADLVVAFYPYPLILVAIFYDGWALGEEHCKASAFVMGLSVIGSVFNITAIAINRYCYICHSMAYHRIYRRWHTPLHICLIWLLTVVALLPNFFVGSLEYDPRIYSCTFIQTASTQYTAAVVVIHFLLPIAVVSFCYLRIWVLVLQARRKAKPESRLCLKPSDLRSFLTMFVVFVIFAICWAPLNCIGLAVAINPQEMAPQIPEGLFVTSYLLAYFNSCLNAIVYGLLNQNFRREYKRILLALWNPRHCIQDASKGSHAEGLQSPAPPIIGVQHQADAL

[5] = Drug level in Sprague-Dawley rat feces treated with Magnolol-4'-O-beta-D-glucopyranoside at 100 mg/kg, po by UPLC-IT-TOF-MS analysis; assay type: ADME, organism-based; settings: in vivo; how it was run: as §1
[6] = tested on: Mus musculus; test: Antidepressant activity in Kunming mouse assessed as decrease in immobility time at 20 mg/kg, po by tail suspension test; assay type: functional, organism-based
How it was run: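 Male Kunming mice (18–20 g), dosed orally and tested acoustically and visually isolated. Each was suspended 50 cm above a wooden box by tape placed about 1 cm from the tail tip for 6 min. Immobility (s) over the last 4 min was recorded automatically by video tracking; n = 10, mean ± SEM vs vehicle.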

[7] = tested on: Mus musculus; test: Antidepressant activity in Kunming mouse assessed as decrease in immobility duration at 20 mg/kg, po by forced swim test; assay type: functional, organism-based
How it was run: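 Male Kunming mice (18–20 g), group-housed at 22 ± 2 °C on a 12 h light/dark cycle, dosed orally. Each mouse was placed in a glass cylinder (25 cm high, 15 cm diameter) holding 10 cm of water at 25 ± 1 °C and made to swim for 6 min. Immobility over the last 4 min was scored automatically by video tracking; n = 10, mean ± SEM vs vehicle.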

[8] = target: T1, Melatonin receptor type 1B (Homo sapiens); test: Potency index, ratio of compound effect to magnolol effect for human MT2 receptor; assay type: functional
[9] = Drug level in Sprague-Dawley rat plasma treated with Magnolol-4'-O-beta-D-glucopyranoside at 100 mg/kg, po by UPLC-IT-TOF-MS analysis; assay type: ADME, organism-based; settings: in vivo; how it was run: as §1

| SMILES | Retention_time [1] | Drug metabolism [2] | Activity [3] | Activity [4] | further results |
| --- | --- | --- | --- | --- | --- |
| C=CC(=O)c1ccc(O)c(-c2cc(C(=O)CC)ccc2OS(=O)(=O)O)c1 | 9.05 min | Metabolite_Detected | – | – | – |
| C=CCc1ccc(O)c(-c2cc(C(=O)C=C)ccc2O[C@@H]2O[C@H](CO)[C@@H](O)[C@H](O)[C@H]2O)c1 | 10.59 min | Metabolite_Detected | – | – | – |
| C=CCc1ccc(OC(=O)C=C)c(-c2cc(CC=C)ccc2OC(=O)C=C)c1 | – | – | 0.04% | 4.57% | – |
| C=CCc1ccc(O[C@@H]2O[C@H](CO)[C@@H](O)[C@H](O)[C@H]2O)c(-c2cc(CC=C)ccc2OS(=O)(=O)O)c1 | 8.17 min | – | – | – | Drug metabolism [5]: Metabolite_Detected |
| C=CC(O)c1ccc(O)c(-c2cc(CCC)ccc2OS(=O)(=O)O)c1 (centres undefined) | 7.55 min | – | – | – | Drug metabolism [5]: Metabolite_Detected |
| C=CCc1ccc(O[C@@H]2O[C@H](CO)[C@@H](O)[C@H](O)[C@H]2O)c(-c2cc(C(O)C=C)ccc2O[C@@H]2O[C@H](C(=O)O)[C@@H](O)[C@H](O)[C@H]2O)c1 (some centres undefined) | 7.79 min | Metabolite_Detected | – | – | Drug metabolism [5]: Metabolite_Detected |
| C=CCc1ccc(OC(C)=O)c(-c2cc(CC=C)ccc2OC(C)=O)c1 | – | – | -1.86% | -2.52% | – |
| C=CC(=O)c1ccc(O[C@@H]2O[C@H](CO)[C@@H](O)[C@H](O)[C@H]2O)c(-c2cc(C(O)C=C)ccc2O)c1 (some centres undefined) | 10.88 min | Metabolite_Detected | – | – | – |
| C=CCc1ccc(OS(=O)(=O)O)c(-c2cc(C(O)C=C)ccc2O[C@@H]2O[C@H](CO)[C@@H](O)[C@H](O)[C@H]2O)c1 (some centres undefined) | 9.24 min | – | – | – | Drug metabolism [5]: Metabolite_Detected |
| C=CCc1ccc(OC(=O)c2ccccc2)c(-c2cc(CC=C)ccc2O[C@@H]2O[C@H](CO)[C@@H](O)[C@H](O)[C@H]2O)c1 | – | – | 13.2% | -5.71% | – |
| C=CC(O)c1ccc(O[C@@H]2O[C@H](C(=O)O)[C@@H](O)[C@H](O)[C@H]2O)c(-c2cc(C(O)CC)ccc2O[C@@H]2O[C@H](CO)[C@@H](O)[C@H](O)[C@H]2O)c1 (some centres undefined) | 6.75 min | Metabolite_Detected | – | – | Drug metabolism [5]: Metabolite_Detected |
| CNCCC(Oc1ccc(C(F)(F)F)cc1)c1ccccc1 (centres undefined) | – | – | – | – | Activity [6]: Active; Activity [7]: Active |
| C=CC(=O)c1ccc(O[C@@H]2O[C@H](C(=O)O)[C@@H](O)[C@H](O)[C@H]2O)c(-c2cc(C(O)C=C)ccc2O)c1 (some centres undefined) | 9.47 min | Metabolite_Detected | – | – | – |
| C=CCc1ccc(O[C@@H]2O[C@H](C(=O)O)[C@@H](O)[C@H](O)[C@H]2O)c(-c2cc(CC=C)ccc2O[C@@H]2O[C@H](CO)[C@@H](O)[C@H](O)[C@H]2O)c1 | 9.94 min | Metabolite_Detected | – | – | Drug metabolism [5]: Metabolite_Detected |
| C=CCc1ccc(O)c(-c2cc(CC=C)ccc2OC(=O)CCCl)c1 | – | – | 21% | 30.1% | – |
| Oc1ccc(CC2CO2)cc1-c1cc(CC2CO2)ccc1O (centres undefined) | – | – | 2.18% | -3.39% | – |
| C=CCc1ccc(O)c(-c2cc(C(O)C=C)ccc2O[C@@H]2O[C@H](CO)[C@@H](O)[C@H](O)[C@H]2O)c1 (some centres undefined) | 9.15 min | Metabolite_Detected | – | – | – |
| C=CCc1ccc(OC(=O)CCCCl)c(-c2cc(CC=C)ccc2OC(=O)CCCCl)c1 | – | – | 8.14% | 2.11% | – |
| C=CC(O)c1ccc(O)c(-c2cc(C(O)C=C)ccc2O)c1 (centres undefined) | 11.06 min | Metabolite_Detected | – | – | Drug metabolism [5]: Metabolite_Detected |
| C=CCc1ccc(O)c(-c2cc(CC=C)ccc2OS(=O)(=O)O)c1 | 11.49 min | – | – | – | Drug metabolism [5]: Metabolite_Detected |
| C=CCc1ccc(O)c(-c2cc(CC=C)ccc2OC(=O)/C=C/c2ccccc2)c1 | – | – | 56.8% | 25.6% | – |
| C=CCc1ccc(O)c(-c2cc(CC=C)ccc2OC(=O)CCCCl)c1 | – | – | 32% | 69.7% | Ratio [8]: 3.5 to 4.5 |

| SMILES | Retention_time [1] | Drug metabolism [2] | Activity [3] | Activity [4] | further results |
| --- | --- | --- | --- | --- | --- |
| C=CCc1ccc(O)c(-c2cc(CC3CO3)ccc2O)c1 (centres undefined) | – | – | 53.8% | -3.08% | – |
| C=CCc1ccc(O[C@@H]2O[C@H](CO)[C@@H](O)[C@H](O)[C@H]2O)c(-c2cc(CC=C)ccc2O[C@@H]2O[C@H](CO)[C@@H](O)[C@H](O)[C@H]2O)c1 | 10.63 min | Metabolite_Detected | 2.97% | 10.8% | Drug metabolism [5]: Metabolite_Detected |
| C=CCc1ccc(O[C@@H]2O[C@H](COC(C)=O)[C@@H](OC(C)=O)[C@H](OC(C)=O)[C@H]2OC(C)=O)c(-c2cc(CC=C)ccc2O[C@@H]2O[C@H](COC(C)=O)[C@@H](OC(C)=O)[C@H](OC(C)=O)[C@H]2OC(C)=O)c1 | – | – | 7.09% | 0.04% | – |
| C=CCc1ccc(O)c(-c2cc(CC=C)ccc2OC(=O)c2ccc(N)cc2)c1 | – | – | -1.55% | 5.17% | – |
| C=CC(O)c1ccc(O[C@@H]2O[C@H](C(=O)O)[C@@H](O)[C@H](O)[C@H]2O)c(-c2cc(CC(C)O)ccc2OC)c1 (some centres undefined) | 8.7 min | Metabolite_Detected | – | – | – |
| C=CCc1ccc(O)c(-c2cc(CC=C)ccc2O[C@@H]2O[C@H](COC(C)=O)[C@@H](OC(C)=O)[C@H](OC(C)=O)[C@H]2O)c1 | – | – | 11% | 19.1% | – |
| C=CCc1ccc(O)c(-c2cc(CC=C)ccc2OC(=O)c2ccccc2)c1 | – | – | -6.5% | -0.04% | – |
| C=CCc1ccc(O)c(-c2cc(CC=C)ccc2OC(=O)C=C)c1 | – | – | 1.31% | 2.93% | – |
| C=CC(O)c1ccc(O[C@@H]2O[C@H](CO)[C@@H](O)[C@H](O)[C@H]2O)c(-c2cc(C(O)CC)ccc2OS(=O)(=O)O)c1 (some centres undefined) | 7.39 min | Metabolite_Detected | – | – | – |
| C=CCc1ccc(O)c(-c2cc(CC=C)ccc2O[C@@H]2O[C@H](COC(C)=O)[C@@H](OC(C)=O)[C@H](OC(C)=O)[C@H]2OC(C)=O)c1 | – | – | -0.58% | -2.09% | – |
| C=CC(O)c1ccc(O[C@@H]2O[C@H](CO)[C@@H](O)[C@H](O)[C@H]2O)c(-c2cc(CCC)ccc2OS(=O)(=O)O)c1 (some centres undefined) | 6.91 min | – | – | – | Drug metabolism [5]: Metabolite_Detected |
| C=CCc1ccc(O)c(-c2cc(CC=C)ccc2O[C@@H]2O[C@H](CO)[C@@H](OC(C)=O)[C@H](OC(C)=O)[C@H]2O)c1 | – | – | 31% | 89% | Ratio [8]: 3.5 to 4.5 |
| C=CCc1ccc(OC(=O)/C=C/c2ccccc2)c(-c2cc(CC=C)ccc2O[C@@H]2O[C@H](CO)[C@@H](O)[C@H](O)[C@H]2O)c1 | – | – | 50.3% | -10.1% | – |
| C=CCc1ccc(OC)c(-c2cc(CC=C)ccc2O[C@@H]2O[C@H](C(=O)O)[C@@H](O)[C@H](O)[C@H]2O)c1 | 12.4 min | Metabolite_Detected | – | – | – |
| C=CCc1ccc(O)c(-c2cc(CC=C)ccc2O)c1 [MAGNOLOL] | 14.33 min | Metabolite_Detected | 40.2% | 20% | Drug metabolism [5]: Metabolite_Detected |
| C=CCc1ccc(O)c(-c2cc(CC=C)ccc2OC(C)=O)c1 | – | – | 91.4% | 77.6% | – |
| COc1ccc2cccc(CCNC(C)=O)c2c1 | – | – | – | – | Activity [6]: Active |
| C=CCc1ccc(OC(=O)c2ccccc2)c(-c2cc(CC=C)ccc2OC(=O)c2ccccc2)c1 | – | – | -5.93% | -1.72% | – |
| C=CCc1ccc(OC(=O)/C=C/c2ccccc2)c(-c2cc(CC=C)ccc2OC(=O)/C=C/c2ccccc2)c1 | – | – | 28.3% | 3.34% | – |
| C=CCc1ccc(OC(=O)/C=C/c2cccc(F)c2)c(-c2cc(CC=C)ccc2O[C@@H]2O[C@H](CO)[C@@H](O)[C@H](O)[C@H]2O)c1 | – | – | 5.3% | -10.5% | – |
| C=CCc1ccc(OC)c(-c2cc(CC=C)ccc2O[C@@H]2O[C@H](CO)[C@@H](O)[C@H](O)[C@H]2O)c1 | 11.32 min | Metabolite_Detected | – | – | Drug metabolism [9]: Metabolite_Detected; Drug metabolism [5]: Metabolite_Detected |
